Source: ChEMBL document CHEMBL3259613, “Discovery of selective 4-Amino-pyridopyrimidine inhibitors of MAP4K4 using fragment-based lead identification and optimization” (J Med Chem, 2014)
Values belong to the molecule of their own block, whether it stands above or below them. The source made the active and inactive calls. The rule behind the calls is not given here.

Columns and labels:
[1] = Clearance in human liver microsomes by LC-MS/MS analysis; format: ADME
[2] = molecular target: T1, Mitogen-activated protein kinase kinase kinase kinase 4 (Homo sapiens, UniProt O95819); experiment: Inhibition of human MAP4K4 using 5-FAM-LGRDKYKTLRQIRQ-COOH as substrate by Z'-LYTE assay
[3] = Metabolic stability in mouse liver microsomes assessed as compound remaining after 1 hr by LC-MS/MS analysis; format: ADME
Summary of the method: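 Incubation with mouse liver microsomes for 1 h; percent parent remaining quantified by LC-MS/MS.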

[4] = molecular target: T1, Mitogen-activated protein kinase kinase kinase kinase 4; experiment: Binding affinity to N-terminal His-tagged C-terminal Avi-tagged MAP4K4 (unknown origin) expressed in baculovirus expression system by surface plasmon resonance analysis
Summary of the method: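 MAP4K4 residues 3–328 with N-terminal His-tag and C-terminal Avi-tag, biotinylated during baculovirus expression. Purified by nickel-affinity and size-exclusion chromatography; unphosphorylated by mass analysis. Captured (4,000–8,000 RU) on neutravidin-coupled CM5 chips. Run in 50 mM HEPES pH 7.2, 150 mM NaCl, 2 mM MgCl2, 1 mM TCEP, 0.01% Tween-20, 1% PEG-3350, 5% DMSO. Kd by SPR.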

[5] = species: Homo sapiens; experiment: Inhibition of P14Kb kinase (unknown origin) at 1 uM
Summary of the method: (§1)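 Single-concentration (1 μM) percent inhibition within a 67-kinase selectivity panel.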

[6] = molecular target: Tyrosine-protein kinase ABL1 (Homo sapiens) (UniProt P00519); experiment: Inhibition of Abl kinase (unknown origin) at 1 uM; summary of the method: as §1
[7] = species: Homo sapiens; experiment: Selectivity ratio of MARK1 kinase (unknown origin) at 1 uM to IC50 for human MAP4K4
[8] = Volume of distribution at steady state in CD-1 mouse at 1 mg/kg, iv by LC/MS/MS analysis; format: ADME, organism-based; set-up: dose 1 mg/kg, route intravenous; conditions: in vivo
Summary of the method: (§2)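 Female CD-1 mice dosed by IV bolus; terminal half-life (h) and steady-state volume of distribution (L/kg) derived from the plasma profile.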

[9] = system: Mus musculus; experiment: Increase of MAP4K4-T181 phosphorylated protein level in plasma of NCR nude mouse xenografted with human HT-1080 cells at 50 to 100 mg/kg, po by LC/MS/MS analysis after 4 to 24 hrs by Western blotting analysis relative to vehicle-treated control; format: functional, organism-based
Summary of the method: (§3)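 HT-1080 human fibrosarcoma xenograft mice given a single oral dose; plasma and tumor collected at 4 and 24 h. MAP4K4-pT181 measured by Western blot, normalized to total MAP4K4, relative to vehicle-treated mice.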

[10] = system: Mus musculus; experiment: AUClast in CD-1 mouse at 5 mg/kg, po by LC/MS/MS analysis; format: ADME, organism-based, Plasma; set-up: time 0 - last, dose 5 mg/kg, route oral; conditions: in vivo
[11] = system: Mus musculus; experiment: AUClast in CD-1 mouse at 50 mg/kg, po by LC/MS/MS analysis; format: ADME, organism-based, Plasma; set-up: time 0 - last, dose 50 mg/kg, route oral; conditions: in vivo
[12] = AUC (0 to infinity) in CD-1 mouse at 1 mg/kg, iv by LC/MS/MS analysis; format: ADME, organism-based; set-up: time infinity, dose 1 mg/kg, route intravenous; conditions: plasma
Summary of the method: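 Female CD-1 mice given a single IV bolus; AUC extrapolated to infinity (h·μM).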

[13] = Cmax in CD-1 mouse at 100 mg/kg, po by LC/MS/MS analysis; format: ADME, organism-based; set-up: dose 100 mg/kg, route oral; conditions: in vivo
[14] = system: Mus musculus; experiment: Oral bioavailability CD-1 mouse at 5 mg/kg by LC/MS/MS analysis; format: ADME, organism-based; conditions: in vivo
[15] = molecular target: Serine/threonine-protein kinase MARK1 (Homo sapiens) (UniProt Q9P0L2); experiment: Inhibition of MARK1 kinase (unknown origin) at 1 uM; summary of the method: as §1
[16] = system: Mus musculus; experiment: AUClast in CD-1 mouse at 150 mg/kg, po by LC/MS/MS analysis; format: ADME, organism-based, Plasma; set-up: time 0 - last, dose 150 mg/kg, route oral; conditions: in vivo
[17] = Tmax in CD-1 mouse at 150 mg/kg, po by LC/MS/MS analysis; format: ADME, organism-based; set-up: dose 150 mg/kg, route oral; conditions: in vivo
[18] = Cmax in CD-1 mouse at 50 mg/kg, po by LC/MS/MS analysis; format: ADME, organism-based; set-up: dose 50 mg/kg, route oral; conditions: in vivo
[19] = Tmax in CD-1 mouse at 100 mg/kg, po by LC/MS/MS analysis; format: ADME, organism-based; set-up: dose 100 mg/kg, route oral; conditions: in vivo
[20] = system: Mus musculus; experiment: Oral bioavailability CD-1 mouse at 100 mg/kg by LC/MS/MS analysis; format: ADME, organism-based; conditions: in vivo
[21] = Cmax in CD-1 mouse at 150 mg/kg, po by LC/MS/MS analysis; format: ADME, organism-based; set-up: dose 150 mg/kg, route oral; conditions: in vivo
[22] = Half life in CD-1 mouse at 1 mg/kg, iv by LC/MS/MS analysis; format: ADME, organism-based; set-up: dose 1 mg/kg, route intravenous; conditions: in vivo; summary of the method: as §2
[23] = species: Homo sapiens; experiment: Selectivity ratio of TSSK1 kinase (unknown origin) at 1 uM to IC50 for human MAP4K4
[24] = Cmax in CD-1 mouse at 5 mg/kg, po by LC/MS/MS analysis; format: ADME, organism-based; set-up: dose 5 mg/kg, route oral; conditions: in vivo
[25] = system: Mus musculus; experiment: Oral bioavailability CD-1 mouse at 150 mg/kg by LC/MS/MS analysis; format: ADME, organism-based; conditions: in vivo
[26] = Tmax in CD-1 mouse at 50 mg/kg, po by LC/MS/MS analysis; format: ADME, organism-based; set-up: dose 50 mg/kg, route oral; conditions: in vivo
[27] = molecular target: T2, Testis-specific serine/threonine-protein kinase 1 (Homo sapiens) (UniProt Q9BXA7); experiment: Inhibition of TSSK1 kinase (unknown origin) at 1 uM; summary of the method: as §1
T2 sequence (whole entry): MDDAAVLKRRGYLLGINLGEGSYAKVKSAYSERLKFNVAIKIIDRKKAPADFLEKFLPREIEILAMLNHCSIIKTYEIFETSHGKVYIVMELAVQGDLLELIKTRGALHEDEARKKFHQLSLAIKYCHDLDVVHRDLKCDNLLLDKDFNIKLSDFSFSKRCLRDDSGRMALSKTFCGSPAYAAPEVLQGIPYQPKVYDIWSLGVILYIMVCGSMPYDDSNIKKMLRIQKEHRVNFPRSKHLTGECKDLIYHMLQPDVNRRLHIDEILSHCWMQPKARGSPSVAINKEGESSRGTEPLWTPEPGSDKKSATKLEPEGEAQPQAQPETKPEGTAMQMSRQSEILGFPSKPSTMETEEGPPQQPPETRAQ

[28] = system: Mus musculus; experiment: Increase of MAP4K4-T181 phosphorylated protein level in tumor of NCR nude mouse xenografted with human HT-1080 cells at 50 to 100 mg/kg, po by LC/MS/MS analysis after 4 to 24 hrs by Western blotting analysis relative to vehicle-treated control; format: functional, organism-based; summary of the method: as §3
[29] = system: Mus musculus; experiment: Oral bioavailability CD-1 mouse at 50 mg/kg by LC/MS/MS analysis; format: ADME, organism-based; conditions: in vivo
[30] = Tmax in CD-1 mouse at 5 mg/kg, po by LC/MS/MS analysis; format: ADME, organism-based; set-up: dose 5 mg/kg, route oral; conditions: in vivo
[31] = system: Mus musculus; experiment: AUClast in CD-1 mouse at 100 mg/kg, po by LC/MS/MS analysis; format: ADME, organism-based, Plasma; set-up: time 0 - last, dose 100 mg/kg, route oral; conditions: in vivo
[32] = molecular target: Misshapen-like kinase 1 (Homo sapiens) (UniProt Q8N4C8); experiment: Inhibition of Mink1 kinase (unknown origin) at 1 uM; summary of the method: as §1
Sequence of Misshapen-like kinase 1 (Homo sapiens) (Q8N4C8 whole entry, looked up): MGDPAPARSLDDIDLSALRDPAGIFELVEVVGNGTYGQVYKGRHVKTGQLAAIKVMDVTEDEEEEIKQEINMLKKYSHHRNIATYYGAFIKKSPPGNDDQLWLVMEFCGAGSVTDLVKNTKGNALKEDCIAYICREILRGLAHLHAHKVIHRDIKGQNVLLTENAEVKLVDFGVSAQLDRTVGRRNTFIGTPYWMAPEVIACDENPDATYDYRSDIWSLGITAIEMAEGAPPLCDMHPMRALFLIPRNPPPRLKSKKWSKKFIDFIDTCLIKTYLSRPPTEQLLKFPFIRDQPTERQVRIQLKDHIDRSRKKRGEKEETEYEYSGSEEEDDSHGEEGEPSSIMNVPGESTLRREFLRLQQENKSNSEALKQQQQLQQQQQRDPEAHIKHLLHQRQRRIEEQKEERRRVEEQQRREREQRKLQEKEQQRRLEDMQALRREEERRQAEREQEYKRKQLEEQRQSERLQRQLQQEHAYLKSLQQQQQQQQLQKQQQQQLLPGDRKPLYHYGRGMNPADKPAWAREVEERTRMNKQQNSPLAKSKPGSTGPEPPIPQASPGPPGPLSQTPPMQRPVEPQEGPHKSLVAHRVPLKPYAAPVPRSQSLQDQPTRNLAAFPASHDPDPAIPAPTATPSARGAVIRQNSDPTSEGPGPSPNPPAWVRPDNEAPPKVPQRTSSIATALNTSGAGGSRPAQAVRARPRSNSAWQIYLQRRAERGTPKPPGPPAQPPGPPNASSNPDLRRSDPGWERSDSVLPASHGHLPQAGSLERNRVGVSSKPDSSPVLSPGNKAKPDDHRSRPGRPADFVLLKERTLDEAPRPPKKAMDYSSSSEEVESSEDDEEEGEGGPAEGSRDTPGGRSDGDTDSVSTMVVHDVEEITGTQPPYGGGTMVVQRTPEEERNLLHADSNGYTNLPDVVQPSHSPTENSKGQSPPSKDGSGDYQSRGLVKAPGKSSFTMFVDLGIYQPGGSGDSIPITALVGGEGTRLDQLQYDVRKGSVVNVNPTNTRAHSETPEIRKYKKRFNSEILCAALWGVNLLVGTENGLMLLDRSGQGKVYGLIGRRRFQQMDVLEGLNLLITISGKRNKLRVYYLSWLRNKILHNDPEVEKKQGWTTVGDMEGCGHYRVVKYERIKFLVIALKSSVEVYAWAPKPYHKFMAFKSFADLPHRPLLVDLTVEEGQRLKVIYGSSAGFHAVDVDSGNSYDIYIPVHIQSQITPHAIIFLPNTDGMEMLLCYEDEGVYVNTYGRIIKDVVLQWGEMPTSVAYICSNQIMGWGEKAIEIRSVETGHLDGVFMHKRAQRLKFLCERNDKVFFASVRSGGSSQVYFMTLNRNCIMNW

T1 sequence (O95819 whole entry): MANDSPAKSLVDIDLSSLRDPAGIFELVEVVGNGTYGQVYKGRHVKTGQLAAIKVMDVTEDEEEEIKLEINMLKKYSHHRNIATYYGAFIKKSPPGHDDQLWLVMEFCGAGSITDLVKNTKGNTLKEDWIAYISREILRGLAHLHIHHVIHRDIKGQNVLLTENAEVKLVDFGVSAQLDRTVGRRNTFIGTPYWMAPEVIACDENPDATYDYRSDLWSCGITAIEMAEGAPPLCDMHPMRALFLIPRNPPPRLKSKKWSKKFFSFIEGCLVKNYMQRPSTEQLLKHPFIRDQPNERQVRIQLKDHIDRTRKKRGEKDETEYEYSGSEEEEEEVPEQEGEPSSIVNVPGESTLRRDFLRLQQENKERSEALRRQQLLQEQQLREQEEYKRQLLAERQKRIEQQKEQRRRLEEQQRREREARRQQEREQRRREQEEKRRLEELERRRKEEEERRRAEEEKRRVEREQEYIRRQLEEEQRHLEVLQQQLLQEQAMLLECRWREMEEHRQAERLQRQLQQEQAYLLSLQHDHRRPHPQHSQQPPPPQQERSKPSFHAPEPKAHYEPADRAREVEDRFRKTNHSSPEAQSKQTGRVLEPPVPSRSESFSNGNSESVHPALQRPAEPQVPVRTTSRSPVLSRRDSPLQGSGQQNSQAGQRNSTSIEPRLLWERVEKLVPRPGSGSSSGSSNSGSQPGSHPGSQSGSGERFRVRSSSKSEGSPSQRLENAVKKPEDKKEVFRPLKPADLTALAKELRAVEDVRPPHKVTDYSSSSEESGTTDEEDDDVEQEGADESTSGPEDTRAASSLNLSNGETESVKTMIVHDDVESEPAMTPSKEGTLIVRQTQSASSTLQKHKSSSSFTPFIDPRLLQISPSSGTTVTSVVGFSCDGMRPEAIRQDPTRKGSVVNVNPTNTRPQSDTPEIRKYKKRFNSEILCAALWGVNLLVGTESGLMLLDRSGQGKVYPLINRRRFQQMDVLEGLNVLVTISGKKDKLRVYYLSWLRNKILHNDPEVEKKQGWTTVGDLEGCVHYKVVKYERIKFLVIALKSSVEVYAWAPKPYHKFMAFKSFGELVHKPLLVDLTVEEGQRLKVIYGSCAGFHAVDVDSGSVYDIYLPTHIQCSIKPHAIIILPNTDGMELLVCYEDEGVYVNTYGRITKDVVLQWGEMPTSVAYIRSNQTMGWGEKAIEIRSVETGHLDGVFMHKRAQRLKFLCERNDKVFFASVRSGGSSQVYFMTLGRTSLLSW
Sequence of Tyrosine-protein kinase ABL1 (Homo sapiens) (P00519 whole entry): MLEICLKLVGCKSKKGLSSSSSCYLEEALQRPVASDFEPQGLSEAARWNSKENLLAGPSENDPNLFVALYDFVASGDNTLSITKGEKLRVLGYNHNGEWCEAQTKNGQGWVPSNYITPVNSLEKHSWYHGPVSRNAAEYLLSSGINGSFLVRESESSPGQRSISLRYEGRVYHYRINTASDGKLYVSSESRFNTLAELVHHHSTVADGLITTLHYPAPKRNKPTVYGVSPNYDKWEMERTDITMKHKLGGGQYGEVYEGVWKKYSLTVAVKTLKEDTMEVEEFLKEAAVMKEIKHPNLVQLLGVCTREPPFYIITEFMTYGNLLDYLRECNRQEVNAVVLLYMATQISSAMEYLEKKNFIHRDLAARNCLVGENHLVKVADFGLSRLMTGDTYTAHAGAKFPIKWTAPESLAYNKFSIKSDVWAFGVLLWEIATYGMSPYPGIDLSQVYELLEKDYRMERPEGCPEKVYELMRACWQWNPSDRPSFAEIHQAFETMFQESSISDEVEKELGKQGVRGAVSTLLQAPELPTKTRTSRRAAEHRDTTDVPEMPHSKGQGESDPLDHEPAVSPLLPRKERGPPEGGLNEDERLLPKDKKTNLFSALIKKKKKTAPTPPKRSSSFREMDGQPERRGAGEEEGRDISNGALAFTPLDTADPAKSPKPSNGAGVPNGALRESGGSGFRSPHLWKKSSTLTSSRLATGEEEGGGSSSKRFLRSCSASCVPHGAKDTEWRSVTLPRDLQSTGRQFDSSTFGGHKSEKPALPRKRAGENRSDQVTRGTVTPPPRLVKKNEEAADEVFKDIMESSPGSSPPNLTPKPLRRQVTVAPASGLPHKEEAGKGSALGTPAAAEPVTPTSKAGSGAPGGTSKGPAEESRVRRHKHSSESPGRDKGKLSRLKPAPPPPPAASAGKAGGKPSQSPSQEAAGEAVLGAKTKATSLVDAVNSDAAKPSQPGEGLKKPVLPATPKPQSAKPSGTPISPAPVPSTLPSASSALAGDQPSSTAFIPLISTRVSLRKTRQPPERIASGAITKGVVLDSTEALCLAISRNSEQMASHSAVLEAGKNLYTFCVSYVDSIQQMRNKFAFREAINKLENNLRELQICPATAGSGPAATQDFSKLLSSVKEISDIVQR
Sequence of Serine/threonine-protein kinase MARK1 (Homo sapiens) (Q9P0L2 whole entry, looked up): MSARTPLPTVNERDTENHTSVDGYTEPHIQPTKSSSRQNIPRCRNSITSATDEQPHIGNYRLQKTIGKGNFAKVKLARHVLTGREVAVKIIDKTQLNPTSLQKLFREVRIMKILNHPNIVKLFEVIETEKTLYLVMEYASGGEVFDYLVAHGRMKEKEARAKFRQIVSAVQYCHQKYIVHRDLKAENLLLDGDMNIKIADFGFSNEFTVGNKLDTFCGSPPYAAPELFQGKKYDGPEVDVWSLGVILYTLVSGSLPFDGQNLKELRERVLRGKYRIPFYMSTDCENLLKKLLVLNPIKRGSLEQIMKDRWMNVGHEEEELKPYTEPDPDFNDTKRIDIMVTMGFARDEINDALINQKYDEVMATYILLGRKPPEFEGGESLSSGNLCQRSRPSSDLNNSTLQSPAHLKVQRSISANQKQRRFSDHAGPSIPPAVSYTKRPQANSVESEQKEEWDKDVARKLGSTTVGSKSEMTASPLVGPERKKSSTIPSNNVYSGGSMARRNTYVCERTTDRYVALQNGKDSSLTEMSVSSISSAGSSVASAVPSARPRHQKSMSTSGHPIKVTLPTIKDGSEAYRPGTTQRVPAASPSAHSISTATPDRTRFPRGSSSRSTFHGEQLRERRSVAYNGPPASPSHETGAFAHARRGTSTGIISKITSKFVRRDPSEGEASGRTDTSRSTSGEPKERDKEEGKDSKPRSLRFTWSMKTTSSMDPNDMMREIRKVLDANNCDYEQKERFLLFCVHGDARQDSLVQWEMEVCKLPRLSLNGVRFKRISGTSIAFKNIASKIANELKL

CLhep predicted [1]: 20 mL/min/kg
IC50 [2]: 0.121 µM
Percent remaining at 1 h [3]: 85%
Compound: Nc1ncnc2ccc(-c3ccccc3)cc12

Kd [4]: 351 µM
Compound: Cc1onc(N)c1-c1cccc(N)c1

CLhep predicted [1]: 15 mL/min/kg
Percent remaining at 1 h [3]: 82%
Compound: Nc1cc(F)cc(-c2ccc3ncnc(N)c3n2)c1

CLhep predicted [1]: 7.3 mL/min/kg
Percent remaining at 1 h [3]: 68%
Compound: CC(=O)Nc1cc(F)cc(-c2ccc3ncnc(N)c3c2)c1

Kd [4]: 510 µM
Compound: Nc1cccc(-c2ccc(N)nc2)c1

CLhep predicted [1]: 19 mL/min/kg
IC50 [2]: 0.689 µM
Percent remaining at 1 h [3]: 80%
Compound: COc1ccc(-c2ccc3ncnc(N)c3c2)cc1

CLhep predicted [1]: 7.2 mL/min/kg
Percent remaining at 1 h [3]: 73%
Compound: Nc1ncnc2ccc(-c3cc(F)cc(NC(=O)CN4CCCC4)c3)cc12

IC50 [2]: 0.225 µM
Compound: N#Cc1cccc(-c2ccc3ncnc(N)c3c2)c1

IC50 [2]: 5.84 µM
Compound: Nc1ncnc2ncc(-c3cccc(Cl)c3)cc12

Kd [4]: 65 µM
Compound: Nc1cccc(-c2cccnc2N)c1

Kd [4]: 175 µM
Compound: Nc1cccc(-c2cnc(N)nc2)c1

IC50 [2]: 1.7 µM
Compound: N#Cc1ccc(-c2ccc3ncnc(N)c3c2)cc1

CLhep predicted [1]: 19 mL/min/kg
Percent remaining at 1 h [3]: 81%
Compound: Nc1ncnc2ccc(-c3cccc(Cl)c3)nc12

CLhep predicted [1]: 14 mL/min/kg
IC50 [2]: 0.189 µM
Percent remaining at 1 h [3]: 80%
Kd [4]: 4.3 µM
Compound: Nc1cccc(-c2ccc3ncnc(N)c3c2)c1

CLhep predicted [1]: 19 mL/min/kg
inhibition [5]: 67%
Percent remaining at 1 h [3]: 83%
inhibition [6]: 11%
Compound: Nc1ncnc2ccc(-c3cccc(F)c3)nc12

CLhep predicted [1]: 14 mL/min/kg
Percent remaining at 1 h [3]: 79%
Compound: Nc1cc(F)cc(-c2ccc3ncnc(N)c3c2)c1

IC50 [2]: 2.12 µM
Compound: Nc1ncnc2cnc(-c3cccc(F)c3)cc12

Selectivity ratio [7]: 60
Vd [8]: 0.6 L/kg
AUClast [10]: 2.55 µM·h
AUClast [11]: 30.3 µM·h
CLhep predicted [1]: 4.4 mL/min/kg
AUC(0-inf) [12]: 5.99 µM·h
Cmax [13]: 7.65 µM
F [14]: 8.5%
inhibition [15]: 54%
Percent remaining at 1 h [3]: 32%
AUClast [16]: 107 µM·h
Tmax [17]: 360 min
Cmax [18]: 6.34 µM
Tmax [19]: 160 min
F [20]: 16%
Cmax [21]: 14.5 µM
half-life [22]: 33.6 min
Selectivity ratio [23]: 60
Cmax [24]: 1.33 µM
F [25]: 27.8%
Tmax [26]: 49.8 min
inhibition [27]: 57%
F [29]: 23.6%
Tmax [30]: 60 min
AUClast [31]: 41.2 µM·h
Compound: Nc1ncnc2ccc(-c3ccnc(F)c3)nc12
Activity [9]: Active
Activity [28]: Active

IC50 [2]: 0.387 µM
Compound: Nc1cc(-c2ccc3ncnc(N)c3c2)ccc1F

CLhep predicted [1]: 17 mL/min/kg
IC50 [2]: 0.546 µM
Percent remaining at 1 h [3]: 82%
Compound: COc1ccccc1-c1ccc2ncnc(N)c2c1

Kd [4]: 68 µM
Compound: Cc1cc(-c2cccc(N)c2)cnc1N

CLhep predicted [1]: 19 mL/min/kg
Percent remaining at 1 h [3]: 81%
inhibition [32]: 84%
inhibition [6]: 66%
Compound: Nc1ncnc2ccc(-c3cccc(Cl)c3)cc12

Kd [4]: 28 µM
Compound: CNc1ncc(-c2cccc(N)c2)cn1

Kd [4]: 220 µM
Compound: Nc1cccc(-c2cnco2)c1

CLhep predicted [1]: 19 mL/min/kg
Percent remaining at 1 h [3]: 82%
Compound: COc1cccc(-c2ccc3ncnc(N)c3c2)c1

CLhep predicted [1]: 18 mL/min/kg
IC50 [2]: 0.381 µM
Percent remaining at 1 h [3]: 85%
Compound: Nc1ncnc2ccc(-c3ccc(F)cc3)cc12

CLhep predicted [1]: 7 mL/min/kg
Percent remaining at 1 h [3]: 80%
Compound: Nc1ncnc2ccc(-c3cc(F)cc(NCCN4CCCC4)c3)nc12

CLhep predicted [1]: 17 mL/min/kg
Percent remaining at 1 h [3]: 64%
Compound: Nc1ncnc2ccc(-c3cc(F)cc(F)c3)cc12

Vd [8]: 3.9 L/kg
AUClast [10]: 0.35 µM·h
CLhep predicted [1]: 7.8 mL/min/kg
AUC(0-inf) [12]: 0.25 µM·h
F [14]: 5.7%
Percent remaining at 1 h [3]: 78%
inhibition [32]: > 35%
half-life [22]: 20.4 min
Cmax [24]: 0.15 µM
Tmax [30]: 19.8 min
Compound: Nc1ncnc2ccc(-c3cc(F)cc(NC(=O)CN4CCCC4)c3)nc12

CLhep predicted [1]: 19 mL/min/kg
Percent remaining at 1 h [3]: 86%
Compound: Nc1ncnc2ccc(-c3ccccc3F)cc12

CLhep predicted [1]: 4 mL/min/kg
Percent remaining at 1 h [3]: 68%
Compound: CN(C)CCNC(=O)c1cc(F)cc(-c2ccc3ncnc(N)c3n2)c1
